# From PubChem BioAssay
# PG9 binder = PG9 antibody binding by small molecule | TR-FRET gp120-PG9 antibody binding | inhibition, % at 6.7 µM | AID 624416 | 360,000 compounds, 0.43% hits; in the data active = inhibition above about 8.5%
# NR2E3 ag-1 = human photoreceptor-specific nuclear receptor agonism | AID 602229 | inhibition of corepressor binding, % at 3.98 µM | CHO-S Gal4-NCOR/VP16-NR2E3 two-hybrid, luciferase | Q9Y5X4 | 360,000 compounds, 0.35% hits;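 active = inhibition above the mean of all tested compounds plus 3 SD, cut at about 70% in these data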;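 also: 0% = DMSO with NR2E3 transfected cells and 100% = cells lacking NR2E3 construct; higher means lower luciferase signal from less NR2E3 corepressor binding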
# Target sequence (Q9Y5X4 whole entry, looked up, the tested form may be a part): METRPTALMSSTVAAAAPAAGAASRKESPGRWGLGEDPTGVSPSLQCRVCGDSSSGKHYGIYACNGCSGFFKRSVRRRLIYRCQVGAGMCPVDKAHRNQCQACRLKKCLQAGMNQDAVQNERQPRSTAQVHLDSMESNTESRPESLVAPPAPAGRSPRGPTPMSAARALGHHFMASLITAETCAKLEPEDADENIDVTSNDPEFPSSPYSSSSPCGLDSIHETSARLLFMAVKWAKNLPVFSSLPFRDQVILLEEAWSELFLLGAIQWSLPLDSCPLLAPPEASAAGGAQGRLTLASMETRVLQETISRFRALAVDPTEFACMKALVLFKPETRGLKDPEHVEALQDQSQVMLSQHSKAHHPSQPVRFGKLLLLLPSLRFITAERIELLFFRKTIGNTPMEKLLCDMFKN
# GalR3 antagonist = antagonists of human GalR3; HEK293 GalR3-CNG cAMP membrane potential fluorescence; galR3 body fused to GalR1 C-terminus; 360,000 compounds, 0.44% hits; O60755; inhibition, % at 3 µM;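 active = inhibition above the screen-wide average plus 3 SD, cut at about 13% in these data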;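 also: forskolin and galanin both at EC90 stimulate the cells; cAMP rise reported by CNG channel membrane potential dye signal; 0% = forskolin plus galanin with DMSO and 100% = forskolin alone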
# NR2E3 ag-2 = NR2E3 (human) agonism; Q9Y5X4; GST-NR2E3/biotin-RetCOR TR-FRET, 1536-well; inhibition of corepressor binding, % at 4.78 µM; 320,000 compounds, 0.12% hits; AID 2300;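 active = percent inhibition above the cutoff of mean plus 3 SD of all tested compounds, set per screening campaign, cut at about 20% in these data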;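 also: 0% = DMSO wells and 100% = biotin wells as full block of FRET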
#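 Material: NR2E3–RetCOR corepressor complex / Amount: 1.35 nM GST-NR2E3 / Medium: Tris pH 7.5 / Compound: single nominal compound dose of 4.8 µM / Incubation: 5 h at 4 °C / Technique: TR-FRET, Eu(K)-anti-GST donor, streptavidin-D2 acceptor, ex 340, em 617/671 nm / Read-out basis: percent loss of FRET ratio relative to control wells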
# Rev-erbA mod = modulators of human Rev-erb alpha DNA binding; Rev-erbα–FITC-DNA binding, fluorescence polarization, 90 min; 370,000 compounds, 0.79% hits; AID 1259318; activity, % at 10 µM;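 active = activity above about 14%, limit read from the data; passing the limit was not always enough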;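 also: 0% = DMSO wells with 35 nM protein and 100% = DMSO wells with 750 nM protein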
# Rev-erbA confirm = confirmation of modulators of human Rev-erb alpha DNA binding | 3,000 compounds, 61% hits | activation, % at 25 µM | AID 1259319 | Rev-erb alpha FITC-DNA binding, fluorescence polarization, 90 min | shares compounds with Rev-erbA mod;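 active = activation at or above a set limit, or at least 3 SD above the negative control mean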;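 also: 0% = 35 nM protein with DMSO and 100% = 750 nM protein high control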
# * hit, by the source's call; nt = no result shown. Compounds with a hit are over-represented: about 1.8% of the library has one in this group of screens.
SMILES,PG9 binder,NR2E3 ag-1,GalR3 antagonist,NR2E3 ag-2,Rev-erbA mod,Rev-erbA confirm
CCOc1ccccc1NC(=O)c1sc2nc(C)nc(N3CCOCC3)c2c1C,0,5,-9,-4,41*,7
CCOC(=O)c1ccc(N/C=C\C(=O)c2cccc(OC)c2)cc1,2,-45,6,2,27*,5
CCCC[C@H]1C2CC(OC(=O)Nc3ccccc3OC)C(C2)[C@H]2CCCCN21 (stereo partly specified),nt,nt,nt,nt,-5,nt
CCCC[C@@H](CC)COC(=O)c1ccccc1O,nt,nt,nt,nt,2,nt
COC(=O)c1cc2ccccn2c2c(C(=O)OC)c(C(=O)OC)cc1-2,-19,-24,0,-11,2,nt
CCCN(CCC)CCNS(=O)(=O)c1ccc2c(c1)CCN2C(=O)C1CCC1,-1,1,-5,1,7,nt
N#CCOc1ccccc1CNC[C@H]1O[C@@H](n2cnc(C(N)=O)n2)[C@H](O)[C@@H]1O,1,-22,-1,nt,16*,-7
